From ChEMBL document CHEMBL1799922, “Synthesis and antimycobacterial activity of prodrugs of indeno[2,1-c]quinoline derivatives” (Eur J Med Chem, 2011)
Values after ≈ are worked out from the molar mass of the structure shown.

Tested on: Mycobacterium tuberculosis
Test: Antimicrobial activity against Mycobacterium tuberculosis H37Rv ATCC 27294 after 16 to 24 hrs by microplate alamar blue assay
Assay type: functional
Conditions: not given; call rule not given here
Outline: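 M. tuberculosis H37Rv inoculum 2×10^5 cfu/mL (100 µL) added to twofold dilutions in Middlebrook 7H12 medium; final test range 128 µM to 0.5 µM from 12.8 mM DMSO stocks. Incubated 37 °C; day 7 Tween 80 plus Alamar Blue added, further 16-24 h at 37 °C. Fluorescence ex 530/em 590 nm; MIC = lowest concentration giving >90% fluorescence reduction versus replicate bacteria-only controls. Rifampin, isoniazid controls.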

SMILES	MIC
CC(C)(C)OC(=O)N1CCC[C@H]1C(=O)O/N=C1\c2ccccc2-c2c1c(-n1ccnc1)nc1ccc(Br)cc21	0.39 µg/mL (≈ 0.663 µM)
CCC(=O)O/N=C1\c2ccccc2-c2c1c(-n1ccnc1)nc1ccc(Br)cc21	0.29 µg/mL (≈ 0.648 µM)
CCCCC(=O)O/N=C1\c2ccccc2-c2c1c(-n1ccnc1)nc1ccc(Br)cc21	0.28 µg/mL (≈ 0.589 µM)
CC(=O)OC1(C)c2ccccc2-c2c1c(-n1ccnc1)nc1ccc(Br)cc21 (stereo not drawn)	1.88 µg/mL (≈ 4.33 µM)
CCC(=O)O/N=C1\c2ccccc2-c2c1c(N1CCN(c3ccccn3)CC1)nc1ccc(Br)cc21	3.13 µg/mL (≈ 5.77 µM)

Tested on: not listed separately
Test: Cytotoxicity against human U937 cells assessed as cell viability at 1.25 ug/ml after 72 hrs by MTT assay
Assay type: cell-based, U-937
Conditions: read-out: Activity
Outline: (§1)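 U937 human monocytic cells plated at 1 × 10^5 cells/mL and allowed to adhere for 1 h at 37 °C in 5% CO2. Non-adherent cells were washed off with RPMI 1640. Adherent cells were exposed to compound in triplicate, with medium alone as the live control and 3% Tween 20 as the dead control. MTT (5 mg/mL in PBS) was then added for 3 h at 37 °C. Formazan was dissolved in 0.4 M HCl/isopropanol and absorbance read at 600 nm. Results are expressed as % cell viability.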

SMILES	viability at 72 h, 1.25 ug/ml
CC(C)(C)OC(=O)N1CCC[C@H]1C(=O)O/N=C1\c2ccccc2-c2c1c(-n1ccnc1)nc1ccc(Br)cc21	87%
CCC(=O)O/N=C1\c2ccccc2-c2c1c(-n1ccnc1)nc1ccc(Br)cc21	84%
CCCCC(=O)O/N=C1\c2ccccc2-c2c1c(-n1ccnc1)nc1ccc(Br)cc21	85%
CC(=O)OC1(C)c2ccccc2-c2c1c(-n1ccnc1)nc1ccc(Br)cc21 (stereo not drawn)	94%
CCC(=O)O/N=C1\c2ccccc2-c2c1c(N1CCN(c3ccccn3)CC1)nc1ccc(Br)cc21	83%

Tested on: not listed separately
Test: Cytotoxicity against human U937 cells assessed as cell viability at 5 ug/ml after 72 hrs by MTT assay
Assay type: cell-based, U-937
Conditions: read-out: Activity
Outline: as §1

SMILES	viability at 72 h, 5 ug/ml
CC(C)(C)OC(=O)N1CCC[C@H]1C(=O)O/N=C1\c2ccccc2-c2c1c(-n1ccnc1)nc1ccc(Br)cc21	86%
CCC(=O)O/N=C1\c2ccccc2-c2c1c(-n1ccnc1)nc1ccc(Br)cc21	86%
CCCCC(=O)O/N=C1\c2ccccc2-c2c1c(-n1ccnc1)nc1ccc(Br)cc21	82%
CC(=O)OC1(C)c2ccccc2-c2c1c(-n1ccnc1)nc1ccc(Br)cc21 (stereo not drawn)	90%
CCC(=O)O/N=C1\c2ccccc2-c2c1c(N1CCN(c3ccccn3)CC1)nc1ccc(Br)cc21	88%

Tested on: not listed separately
Test: Cytotoxicity against human U937 cells assessed as cell viability at 10 ug/ml after 72 hrs by MTT assay
Assay type: cell-based, U-937
Conditions: read-out: Activity
Outline: as §1

SMILES	viability at 72 h, 10 ug/ml
CC(C)(C)OC(=O)N1CCC[C@H]1C(=O)O/N=C1\c2ccccc2-c2c1c(-n1ccnc1)nc1ccc(Br)cc21	74%
CCC(=O)O/N=C1\c2ccccc2-c2c1c(-n1ccnc1)nc1ccc(Br)cc21	75%
CCCCC(=O)O/N=C1\c2ccccc2-c2c1c(-n1ccnc1)nc1ccc(Br)cc21	75%
CC(=O)OC1(C)c2ccccc2-c2c1c(-n1ccnc1)nc1ccc(Br)cc21 (stereo not drawn)	63%
CCC(=O)O/N=C1\c2ccccc2-c2c1c(N1CCN(c3ccccn3)CC1)nc1ccc(Br)cc21	81%

Tested on: not listed separately
Test: Cytotoxicity against human U937 cells assessed as cell viability at 20 ug/ml after 72 hrs by MTT assay
Assay type: cell-based, U-937
Conditions: read-out: Activity
Outline: as §1

SMILES	viability at 72 h, 20 ug/ml
CC(C)(C)OC(=O)N1CCC[C@H]1C(=O)O/N=C1\c2ccccc2-c2c1c(-n1ccnc1)nc1ccc(Br)cc21	78%
CCC(=O)O/N=C1\c2ccccc2-c2c1c(-n1ccnc1)nc1ccc(Br)cc21	67%
CCCCC(=O)O/N=C1\c2ccccc2-c2c1c(-n1ccnc1)nc1ccc(Br)cc21	51%
CC(=O)OC1(C)c2ccccc2-c2c1c(-n1ccnc1)nc1ccc(Br)cc21 (stereo not drawn)	35%
CCC(=O)O/N=C1\c2ccccc2-c2c1c(N1CCN(c3ccccn3)CC1)nc1ccc(Br)cc21	83%

Tested on: Serum
Test: Stability of the compound in 80% human blood serum assessed as hydrolysis to 2-bromo-6-(1H-imidazol-1-yl)-7H-indeno[2,1-c]quinolin-7-one oxime at 1 mg after 24 hrs at 37 degC by LC-MS analysis
Assay type: ADME, cell-free
Design: scale not given: the % may be the effect or the level left
Conditions: not given
Outline: (§2)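 Enzymatic hydrolysis: 1 mg prodrug dissolved in 1 mL ethanol, then 200 µL preheated human blood serum diluted to 80% with 0.16 M phosphate buffer (pH 7.4) was added. Samples were kept at 37 °C (24 h) and centrifuged 10 min at 10,000 rpm. Remaining prodrug in the supernatant was monitored by TLC and LC-MS. t1/2 is the time to 50% hydrolysis.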

SMILES	Activity
CC(C)(C)OC(=O)N1CCC[C@H]1C(=O)O/N=C1\c2ccccc2-c2c1c(-n1ccnc1)nc1ccc(Br)cc21	95%
CCC(=O)O/N=C1\c2ccccc2-c2c1c(-n1ccnc1)nc1ccc(Br)cc21	90%
CCCCC(=O)O/N=C1\c2ccccc2-c2c1c(-n1ccnc1)nc1ccc(Br)cc21	90%
CC(=O)OC1(C)c2ccccc2-c2c1c(-n1ccnc1)nc1ccc(Br)cc21 (stereo not drawn)	Not Active
CCC(=O)O/N=C1\c2ccccc2-c2c1c(N1CCN(c3ccccn3)CC1)nc1ccc(Br)cc21	13%

Tested on: not listed separately
Test: Stability of the compound in 10% aqueous ammonia buffer at pH 8 assessed as hydrolysis to 2-bromo-6-(1H-imidazol-1-yl)-7H-indeno[2,1-c]quinolin-7-one oxime at 1 mg at 37 degC by LC-MS analysis
Assay type: physicochemical
Design: scale not given: the % may be the effect or the level left
Conditions: not given
Outline: (§3)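 Chemical hydrolysis: 1 mg prodrug dissolved in 1 mL of 10% aqueous ammonia in methanol (pH 8) and held in a thermostatted water bath at 37 °C, up to 24 h. Conversion to the parent oxime was followed by TLC and LC-MS. t1/2 is the time to 50% hydrolysis.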

SMILES	Activity
CC(C)(C)OC(=O)N1CCC[C@H]1C(=O)O/N=C1\c2ccccc2-c2c1c(-n1ccnc1)nc1ccc(Br)cc21	90%
CCC(=O)O/N=C1\c2ccccc2-c2c1c(-n1ccnc1)nc1ccc(Br)cc21	95%
CCCCC(=O)O/N=C1\c2ccccc2-c2c1c(-n1ccnc1)nc1ccc(Br)cc21	90%
CC(=O)OC1(C)c2ccccc2-c2c1c(-n1ccnc1)nc1ccc(Br)cc21 (stereo not drawn)	90%
CCC(=O)O/N=C1\c2ccccc2-c2c1c(N1CCN(c3ccccn3)CC1)nc1ccc(Br)cc21	95%

Tested on: not listed separately
Test: Half life in human blood serum by LC-MS analysis
Assay type: ADME, cell-free, Plasma
Conditions: not given
Outline: as §2

SMILES	half-life
CC(C)(C)OC(=O)N1CCC[C@H]1C(=O)O/N=C1\c2ccccc2-c2c1c(-n1ccnc1)nc1ccc(Br)cc21	24 h
CCC(=O)O/N=C1\c2ccccc2-c2c1c(-n1ccnc1)nc1ccc(Br)cc21	84 h
CCCCC(=O)O/N=C1\c2ccccc2-c2c1c(-n1ccnc1)nc1ccc(Br)cc21	144 h

Tested on: not listed separately
Test: Half life in 10% aqueous ammonia buffer at pH 8 assessed as hydrolysis to 2-bromo-6-(1H-imidazol-1-yl)-7H-indeno[2,1-c]quinolin-7-one oxime at 37 degC by LC-MS analysis
Assay type: physicochemical
Conditions: not given
Outline: as §3

SMILES	half-life
CC(C)(C)OC(=O)N1CCC[C@H]1C(=O)O/N=C1\c2ccccc2-c2c1c(-n1ccnc1)nc1ccc(Br)cc21	12 h
CCC(=O)O/N=C1\c2ccccc2-c2c1c(-n1ccnc1)nc1ccc(Br)cc21	48 h
CCCCC(=O)O/N=C1\c2ccccc2-c2c1c(-n1ccnc1)nc1ccc(Br)cc21	72 h
CC(=O)OC1(C)c2ccccc2-c2c1c(-n1ccnc1)nc1ccc(Br)cc21 (stereo not drawn)	240 h
CCC(=O)O/N=C1\c2ccccc2-c2c1c(N1CCN(c3ccccn3)CC1)nc1ccc(Br)cc21	144 h

Tested on: not listed separately
Test: Octanol-water partition coefficient, log P of the compound at pH 7.4 at room temperature by UV spectrophotometric analysis
Assay type: physicochemical
Conditions: not given
Outline: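 Shake-flask method at room temperature: 1-octanol and phosphate buffer (pH 7.4) were pre-saturated by shaking for 24 h. Compound at 10^-4 M in equal volumes of both phases was shaken vigorously for 1 h, left to stand 15 min, then centrifuged 10 min at 10,000 rpm. UV absorbance of each phase was read at 280 nm against blanks, and P was taken as the octanol/water absorbance ratio.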

SMILES	logD
CC(C)(C)OC(=O)N1CCC[C@H]1C(=O)O/N=C1\c2ccccc2-c2c1c(-n1ccnc1)nc1ccc(Br)cc21	1.3
CCC(=O)O/N=C1\c2ccccc2-c2c1c(-n1ccnc1)nc1ccc(Br)cc21	1.2
CCCCC(=O)O/N=C1\c2ccccc2-c2c1c(-n1ccnc1)nc1ccc(Br)cc21	1.6
CC(=O)OC1(C)c2ccccc2-c2c1c(-n1ccnc1)nc1ccc(Br)cc21 (stereo not drawn)	2.7
CCC(=O)O/N=C1\c2ccccc2-c2c1c(N1CCN(c3ccccn3)CC1)nc1ccc(Br)cc21	2.7

Tested on: not listed separately
Test: Selectivity index, ratio CC50 for human U937 cells to MIC for Mycobacterium tuberculosis H37Rv ATCC 27294
Assay type: functional, U-937
Conditions: not given

SMILES	Selectivity Index
CC(C)(C)OC(=O)N1CCC[C@H]1C(=O)O/N=C1\c2ccccc2-c2c1c(-n1ccnc1)nc1ccc(Br)cc21	>102
CCC(=O)O/N=C1\c2ccccc2-c2c1c(-n1ccnc1)nc1ccc(Br)cc21	>137
CCCCC(=O)O/N=C1\c2ccccc2-c2c1c(-n1ccnc1)nc1ccc(Br)cc21	60
CC(=O)OC1(C)c2ccccc2-c2c1c(-n1ccnc1)nc1ccc(Br)cc21 (stereo not drawn)	7.5
CCC(=O)O/N=C1\c2ccccc2-c2c1c(N1CCN(c3ccccn3)CC1)nc1ccc(Br)cc21	>13
